ChEMBL document CHEMBL3860059, “Design, Synthesis, and Biological Evaluation of First-in-Class Dual Acting Histone Deacetylases (HDACs) and Phosphodiesterase 5 (PDE5) Inhibitors for the Treatment of Alzheimer's Disease” (J Med Chem, 2016)

Key:
[1] = target: Histone deacetylase 3/Nuclear receptor corepressor 2 (HDAC3/NCoR2) (Homo sapiens, UniProt O15379); experiment: Inhibition of full length recombinant human C-terminal His-tagged HDAC3/N-terminal GST-tagged NCOR2 (395 to 489 residues) expressed in baculovirus infected Sf9 cells using fluorogenic HDAC substrate after 30 mins by fluorescence analysis
[2] = Selectivity ratio of pIC50 for full length recombinant human N-terminal GST tagged HDAC6 expressed in baculovirus infected Sf9 cells to pIC50 for full length recombinant human C-terminal His/Flag-tagged HDAC1 expressed in baculovirus infected Sf9 cells
[3] = target: cGMP-specific 3',5'-cyclic phosphodiesterase (Homo sapiens, UniProt O76074); experiment: Inhibition of full length recombinant human N-terminal GST-tagged PDE5A1 expressed in baculovirus infected Sf9 cells using cGMP as substrate after 30 mins by HTRF assay
Histone deacetylase 1 = Histone deacetylase 1 (Homo sapiens, UniProt Q13547); experiment: Inhibition of full length recombinant human C-terminal His/Flag-tagged HDAC1 expressed in baculovirus infected Sf9 cells using fluorogenic HDAC substrate after 30 mins by fluorescence analysis
Method in brief: (§1)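 Full-length human recombinant HDAC1 (0.4 μg/mL final), HDAC2 (1.5 μg/mL), HDAC3/NCOR2 (0.1 μg/mL) or HDAC6 (3.6 μg/mL) with 10 μM fluorogenic acetyl-lysine substrate and 0.1 mg/mL BSA, 1% DMSO, 30 min at 37 °C; lysine developer 20 min at room temperature; fluorescence ex 355/em 460 nm. Vehicle = positive control, no enzyme = negative; IC50 from curve fit.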

[4] = target: T1, Protein deacetylase HDAC6 (Homo sapiens, UniProt Q9UBN7); experiment: Inhibition of full length recombinant human N-terminal GST tagged HDAC6 expressed in baculovirus infected Sf9 cells using fluorogenic HDAC substrate after 30 mins by fluorescence analysis; method in brief: as §1
T1 sequence (Q9UBN7 whole entry): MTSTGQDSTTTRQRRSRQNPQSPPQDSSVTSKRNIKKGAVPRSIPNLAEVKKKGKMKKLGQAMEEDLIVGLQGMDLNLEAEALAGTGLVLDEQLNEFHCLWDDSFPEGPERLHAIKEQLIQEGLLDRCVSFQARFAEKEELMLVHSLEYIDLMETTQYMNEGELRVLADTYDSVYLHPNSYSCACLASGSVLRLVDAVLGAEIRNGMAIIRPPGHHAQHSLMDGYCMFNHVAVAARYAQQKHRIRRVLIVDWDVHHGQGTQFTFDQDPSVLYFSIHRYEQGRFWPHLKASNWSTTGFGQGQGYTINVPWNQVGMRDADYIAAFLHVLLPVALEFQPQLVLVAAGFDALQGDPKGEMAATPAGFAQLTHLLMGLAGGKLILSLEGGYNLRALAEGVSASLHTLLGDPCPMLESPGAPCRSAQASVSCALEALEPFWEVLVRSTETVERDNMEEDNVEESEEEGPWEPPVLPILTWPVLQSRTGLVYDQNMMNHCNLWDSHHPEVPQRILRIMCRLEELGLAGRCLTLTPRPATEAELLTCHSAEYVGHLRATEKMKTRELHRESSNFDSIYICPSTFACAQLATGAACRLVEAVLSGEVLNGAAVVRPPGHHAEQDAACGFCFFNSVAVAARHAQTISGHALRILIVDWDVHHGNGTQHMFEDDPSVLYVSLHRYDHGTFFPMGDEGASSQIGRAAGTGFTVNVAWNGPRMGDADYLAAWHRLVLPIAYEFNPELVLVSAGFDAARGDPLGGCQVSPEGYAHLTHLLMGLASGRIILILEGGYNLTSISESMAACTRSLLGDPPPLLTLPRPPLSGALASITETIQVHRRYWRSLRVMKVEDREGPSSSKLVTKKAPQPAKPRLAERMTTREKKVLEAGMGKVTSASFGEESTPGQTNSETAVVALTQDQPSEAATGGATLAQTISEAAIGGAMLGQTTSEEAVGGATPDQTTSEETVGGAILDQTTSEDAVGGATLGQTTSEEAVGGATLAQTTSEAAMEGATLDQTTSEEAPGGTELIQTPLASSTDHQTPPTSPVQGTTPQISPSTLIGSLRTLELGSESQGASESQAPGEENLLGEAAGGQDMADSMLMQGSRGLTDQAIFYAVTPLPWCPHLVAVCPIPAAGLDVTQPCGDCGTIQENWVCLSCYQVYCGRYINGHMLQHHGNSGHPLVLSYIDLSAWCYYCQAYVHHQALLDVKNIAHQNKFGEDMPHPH

Histone deacetylase 2 = Histone deacetylase 2 (Homo sapiens, UniProt Q92769); experiment: Inhibition of full length recombinant human C-terminal His-tagged HDAC2 expressed in baculovirus infected Sf9 cells using fluorogenic HDAC substrate after 30 mins by fluorescence analysis; method in brief: as §1
[5] = Cytotoxicity against human THLE2 cells assessed as reduction in cell viability after 72 hrs by ATP Vialight assay; format: toxicity, cell-based, THLE-2; settings: read-out: LC50
Method in brief: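 Immortalized human liver THLE-2 cells in BEGM with 0.7 μg/mL phosphoethanolamine, 0.5 ng/mL EGF, antibiotics and 10% FBS, seeded at 10,000 cells/well and left 24 h at 37 °C. Compounds were added at final 0–100 μM in 1% DMSO for 72 h. Cellular ATP was read by luminescence after 45 min lysis.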

[6] = Passive membrane permeability of the compound at 50 uM after 18 hrs by PAMPA; format: ADME; settings: read-out: Peff
Method in brief: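 PAMPA: 50 μM donor solution in PBS/EtOH 70:30 over PVDF membrane precoated with PBL/dodecane (20 mg/mL); PBS/EtOH acceptor; 18 h at 20 °C without shaking; duplicates; donor and acceptor concentrations by UV absorbance corrected against vehicle.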

[7] = Selectivity ratio of pLC50 for mouse primary glial cells to pLC50 for human THLE2 cells; format: ADME, cell-based; settings: mouse primary glial cells versus THLE2 cells

Chain of Histone deacetylase 3/Nuclear receptor corepressor 2 (HDAC3/NCoR2) (O15379 whole entry, the tested form may be a part): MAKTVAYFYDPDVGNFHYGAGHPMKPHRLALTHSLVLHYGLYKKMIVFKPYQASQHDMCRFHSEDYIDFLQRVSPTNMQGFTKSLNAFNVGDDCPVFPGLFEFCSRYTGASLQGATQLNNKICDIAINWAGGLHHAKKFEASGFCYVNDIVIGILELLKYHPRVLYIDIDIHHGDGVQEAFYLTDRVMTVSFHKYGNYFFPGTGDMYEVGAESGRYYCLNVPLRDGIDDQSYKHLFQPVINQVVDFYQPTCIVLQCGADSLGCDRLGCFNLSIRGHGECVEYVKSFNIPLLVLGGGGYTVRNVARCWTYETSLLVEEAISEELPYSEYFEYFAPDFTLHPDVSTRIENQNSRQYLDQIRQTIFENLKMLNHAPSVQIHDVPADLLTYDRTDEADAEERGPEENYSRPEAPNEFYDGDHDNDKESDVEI
Chain of Histone deacetylase 3/Nuclear receptor corepressor 2 (HDAC3/NCoR2) (Q9Y618 whole entry, further chain, the tested form may be a part): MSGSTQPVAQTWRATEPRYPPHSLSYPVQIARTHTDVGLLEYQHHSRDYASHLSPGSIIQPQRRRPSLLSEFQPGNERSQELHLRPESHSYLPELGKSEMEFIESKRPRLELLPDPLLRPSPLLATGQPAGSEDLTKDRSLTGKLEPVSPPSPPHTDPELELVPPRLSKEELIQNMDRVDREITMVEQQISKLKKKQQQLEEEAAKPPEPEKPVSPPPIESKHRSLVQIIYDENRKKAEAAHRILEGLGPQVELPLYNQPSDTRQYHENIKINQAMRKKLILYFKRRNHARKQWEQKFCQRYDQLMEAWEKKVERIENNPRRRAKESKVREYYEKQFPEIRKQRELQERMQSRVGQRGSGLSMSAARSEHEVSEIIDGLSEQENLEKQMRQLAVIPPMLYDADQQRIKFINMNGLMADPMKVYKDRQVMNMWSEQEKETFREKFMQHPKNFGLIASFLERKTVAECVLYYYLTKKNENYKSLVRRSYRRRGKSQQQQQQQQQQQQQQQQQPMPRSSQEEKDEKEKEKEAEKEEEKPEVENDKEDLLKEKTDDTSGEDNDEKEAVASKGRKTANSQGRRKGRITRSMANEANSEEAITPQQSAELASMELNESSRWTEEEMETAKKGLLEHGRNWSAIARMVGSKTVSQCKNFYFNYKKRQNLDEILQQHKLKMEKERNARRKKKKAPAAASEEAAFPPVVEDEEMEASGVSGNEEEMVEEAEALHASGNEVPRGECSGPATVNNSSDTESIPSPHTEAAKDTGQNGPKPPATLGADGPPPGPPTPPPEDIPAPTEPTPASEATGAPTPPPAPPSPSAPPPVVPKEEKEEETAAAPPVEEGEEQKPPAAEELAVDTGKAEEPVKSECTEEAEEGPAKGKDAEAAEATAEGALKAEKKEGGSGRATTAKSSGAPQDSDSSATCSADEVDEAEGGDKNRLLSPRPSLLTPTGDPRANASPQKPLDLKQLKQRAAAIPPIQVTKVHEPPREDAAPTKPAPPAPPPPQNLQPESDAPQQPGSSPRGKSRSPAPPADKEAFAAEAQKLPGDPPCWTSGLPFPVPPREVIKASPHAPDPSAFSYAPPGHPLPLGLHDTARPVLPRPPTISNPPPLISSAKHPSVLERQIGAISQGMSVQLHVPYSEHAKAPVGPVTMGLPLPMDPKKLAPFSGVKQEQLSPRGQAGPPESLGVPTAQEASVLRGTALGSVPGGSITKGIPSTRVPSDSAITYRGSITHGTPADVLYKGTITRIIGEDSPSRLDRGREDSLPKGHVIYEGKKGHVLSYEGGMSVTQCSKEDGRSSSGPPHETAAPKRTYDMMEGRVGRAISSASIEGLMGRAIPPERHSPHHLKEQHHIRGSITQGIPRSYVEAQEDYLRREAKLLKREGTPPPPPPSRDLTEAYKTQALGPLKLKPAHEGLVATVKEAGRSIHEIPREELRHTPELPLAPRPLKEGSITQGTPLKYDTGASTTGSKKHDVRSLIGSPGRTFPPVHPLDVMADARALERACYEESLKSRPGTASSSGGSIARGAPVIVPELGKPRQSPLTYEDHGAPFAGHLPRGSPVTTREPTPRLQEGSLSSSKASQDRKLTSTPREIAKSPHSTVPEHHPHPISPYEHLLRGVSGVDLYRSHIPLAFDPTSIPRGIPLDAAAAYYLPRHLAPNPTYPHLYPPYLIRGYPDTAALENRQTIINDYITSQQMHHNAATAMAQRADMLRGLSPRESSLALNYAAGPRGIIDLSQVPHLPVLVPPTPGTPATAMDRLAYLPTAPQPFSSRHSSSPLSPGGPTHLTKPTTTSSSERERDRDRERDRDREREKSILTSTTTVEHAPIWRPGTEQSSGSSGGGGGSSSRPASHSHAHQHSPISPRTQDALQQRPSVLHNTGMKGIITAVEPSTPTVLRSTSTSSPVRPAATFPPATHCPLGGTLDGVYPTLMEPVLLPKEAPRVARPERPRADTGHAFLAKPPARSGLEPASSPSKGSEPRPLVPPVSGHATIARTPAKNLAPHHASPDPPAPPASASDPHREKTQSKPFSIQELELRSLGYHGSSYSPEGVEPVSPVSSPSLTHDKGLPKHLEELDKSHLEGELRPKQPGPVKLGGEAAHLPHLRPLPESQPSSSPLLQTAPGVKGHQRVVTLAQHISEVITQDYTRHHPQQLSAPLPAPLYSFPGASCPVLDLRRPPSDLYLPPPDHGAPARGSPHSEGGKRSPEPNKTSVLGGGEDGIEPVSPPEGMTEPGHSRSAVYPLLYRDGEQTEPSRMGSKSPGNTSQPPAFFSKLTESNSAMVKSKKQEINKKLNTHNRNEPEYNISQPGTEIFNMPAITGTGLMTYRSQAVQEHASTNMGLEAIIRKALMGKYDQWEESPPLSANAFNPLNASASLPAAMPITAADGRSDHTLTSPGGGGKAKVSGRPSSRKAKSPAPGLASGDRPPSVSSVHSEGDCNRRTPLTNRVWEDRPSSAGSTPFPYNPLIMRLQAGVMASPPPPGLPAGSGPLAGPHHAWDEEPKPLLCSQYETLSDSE
Chain of Histone deacetylase 2 (Q92769 whole entry): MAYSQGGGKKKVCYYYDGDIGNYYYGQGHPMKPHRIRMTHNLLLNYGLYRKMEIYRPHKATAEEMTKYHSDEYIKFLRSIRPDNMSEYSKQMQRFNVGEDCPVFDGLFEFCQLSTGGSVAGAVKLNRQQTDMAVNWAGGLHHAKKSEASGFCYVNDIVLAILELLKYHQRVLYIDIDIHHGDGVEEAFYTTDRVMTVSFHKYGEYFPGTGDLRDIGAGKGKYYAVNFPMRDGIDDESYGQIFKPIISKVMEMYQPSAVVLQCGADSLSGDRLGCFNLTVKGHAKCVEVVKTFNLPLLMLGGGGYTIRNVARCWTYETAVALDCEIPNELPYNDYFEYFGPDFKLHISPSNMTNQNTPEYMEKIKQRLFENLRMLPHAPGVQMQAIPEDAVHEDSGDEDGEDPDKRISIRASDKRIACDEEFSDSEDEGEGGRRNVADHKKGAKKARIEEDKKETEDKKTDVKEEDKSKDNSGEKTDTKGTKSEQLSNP
Chain of Histone deacetylase 1 (Q13547 whole entry): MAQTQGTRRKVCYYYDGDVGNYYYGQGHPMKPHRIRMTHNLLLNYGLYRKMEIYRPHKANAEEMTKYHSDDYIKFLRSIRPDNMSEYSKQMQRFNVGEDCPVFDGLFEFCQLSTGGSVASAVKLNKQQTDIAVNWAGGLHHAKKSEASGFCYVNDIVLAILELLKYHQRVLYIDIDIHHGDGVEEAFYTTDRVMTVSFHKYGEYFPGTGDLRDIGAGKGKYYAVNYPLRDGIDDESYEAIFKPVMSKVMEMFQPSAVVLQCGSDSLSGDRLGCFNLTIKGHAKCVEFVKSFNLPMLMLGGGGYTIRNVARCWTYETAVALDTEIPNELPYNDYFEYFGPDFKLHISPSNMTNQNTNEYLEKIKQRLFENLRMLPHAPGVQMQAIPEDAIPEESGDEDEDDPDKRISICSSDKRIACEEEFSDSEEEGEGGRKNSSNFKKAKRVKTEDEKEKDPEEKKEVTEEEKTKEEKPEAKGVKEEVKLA

IC50 [1] [µM] | IC50 [3] [µM] | IC50 (Histone deacetylase 1) [µM] | IC50 [4] [µM] | IC50 (Histone deacetylase 2) [µM] | Papp at 18 h, 50 µM [6] [×10⁻⁶ cm/s] | Structure (SMILES) | Ratio pIC50 [2] | CC50 at 72 h [5] [µM] | selectivity ratio [7]
0.043 | 0.01 | 0.025 | 0.584 | 0.166 | – | CCCc1nn(C)c2c(=O)[nH]c(-c3cc(N(C)C4CCN(c5ncc(C(=O)NO)cn5)CC4)ccc3OCC)nc12 | > 1 | – | –
– | 0.207 | 7.62 | 9.64 | > 20 | – | CCCc1nn(C)c2c(=O)[nH]c(-c3cc(CN4CCC(C(=O)NO)CC4)ccc3OCC)nc12 | – | – | –
– | 0.04 | 9.27 | 10.1 | > 20 | – | CCCc1nn(C)c2c(=O)[nH]c(-c3cc(N4CCCC5(CCC(C(=O)NO)CC5)C4)ccc3OCC)nc12 (configuration not stated) | – | – | –
– | 0.012 | 12.9 | 4.34 | > 20 | – | CCCc1nn(C)c2c(=O)[nH]c(-c3cc(N4CCC5(CCC(C(=O)NO)C5)CC4)ccc3OCC)nc12 (configuration not stated) | – | – | –
– | 0.022 | 5.98 | 12.7 | > 20 | – | CCCc1nn(C)c2c(=O)[nH]c(-c3cc(NC4CCC(C(=O)NO)CC4)ccc3OCC)nc12 (configuration not stated) | – | – | –
– | 0.017 | 0.118 | 0.709 | 0.712 | – | CCCc1nn(C)c2c(=O)[nH]c(-c3cc(NCC4CCN(c5ncc(C(=O)NO)cn5)CC4)ccc3OCC)nc12 | > 0.6 | – | –
– | 0.007 | 0.014 | 0.379 | 0.089 | 0.89 | CCCc1nn(C)c2c(=O)[nH]c(-c3cc(CN4CCN(c5ncc(C(=O)NO)cn5)CC4)ccc3OCC)nc12 | > 1 | – | < 0.4
> 20 | 0.013 | 2.42 | 2.35 | > 20 | – | CCCc1nn(C)c2c(=O)[nH]c(-c3cc(Cc4ccc(CCC(=O)NO)cc4)ccc3OCC)nc12 | – | – | –
– | 0.0005 | 0.406 | 0.087 | 1.94 | – | CCCc1nn(C)c2c(=O)[nH]c(-c3cc(S(=O)(=O)N4CCC(CCC(=O)NO)CC4)ccc3OCC)nc12 | – | – | –
– | 0.057 | > 20 | > 20 | > 20 | – | CCCc1nn(C)c2c(=O)[nH]c(-c3cc(CC4CCN(CCC(=O)NO)CC4)ccc3OCC)nc12 | – | – | –
– | 0.024 | 0.603 | 1.06 | 2.03 | – | CCCc1nn(C)c2c(=O)[nH]c(-c3cc(N4CCC(CCC(=O)NO)CC4)ccc3OCC)nc12 | – | – | –
– | 0.004 | 0.354 | 0.079 | 1.87 | 0.92 | CCCc1nn(C)c2c(=O)[nH]c(-c3cc(-c4ccc(C(=O)NO)cn4)ccc3OCC)nc12 | – | – | < 0.4
– | 0.074 | 0.443 | 1.9 | 1.85 | – | CCCc1nn(C)c2c(=O)[nH]c(-c3cc(N4CCC5(CCN(c6ncc(C(=O)NO)cn6)CC5)C4)ccc3OCC)nc12 | > 0.6 | – | –
– | 0.002 | 1.1 | 0.36 | 4.64 | – | CCCc1nn(C)c2c(=O)[nH]c(-c3cc(S(=O)(=O)N4CCN(CCCC(=O)NO)CC4)ccc3OCC)nc12 | – | – | –
– | 0.011 | 2.44 | 2.33 | 9.83 | – | CCCc1nn(C)c2c(=O)[nH]c(-c3cc(OC4CCC(C(=O)NO)CC4)ccc3OCC)nc12 (configuration not stated) | – | – | –
– | 0.005 | > 20 | 5.57 | > 20 | – | CCCc1nn(C)c2c(=O)[nH]c(-c3cc(-c4ccc(C(=O)NO)o4)ccc3OCC)nc12 | – | – | –
– | 0.02 | 8.75 | 5.37 | > 20 | – | CCCc1nn(C)c2c(=O)[nH]c(-c3cc(C4CC4C(=O)NO)ccc3OCC)nc12 (configuration not stated) | – | – | –
– | 0.02 | 7.81 | 1.6 | 17.5 | – | CCCc1nn(C)c2c(=O)[nH]c(-c3cc(NC4CCN(c5ccc(C(=O)NO)cc5)CC4)ccc3OCC)nc12 | – | – | –
– | 0.303 | > 20 | > 10 | > 20 | – | CCCc1nn(C)c2c(=O)[nH]c(-c3cc(CN4CC(C(=O)NO)C4)ccc3OCC)nc12 | – | – | –
– | 0.005 | 6.42 | > 20 | > 20 | – | CCCc1nn(C)c2c(=O)[nH]c(-c3cc(C(=O)NO)ccc3OCC)nc12 | – | – | –
– | 0.003 | 10.5 | 2.36 | > 20 | – | CCCc1nn(C)c2c(=O)[nH]c(-c3cc(S(=O)(=O)N4CCN(CCC(=O)NO)CC4)ccc3OCC)nc12 | – | – | –
– | 0.07 | 6.91 | 5.13 | > 20 | – | CCCc1nn(C)c2c(=O)[nH]c(-c3cc(C4CCC(CC(=O)NO)CC4)ccc3OCC)nc12 (configuration not stated) | – | – | –
– | 0.023 | 0.566 | 0.196 | 2.25 | 3.68 | CCCc1nn(C)c2c(=O)[nH]c(-c3cc(Oc4ccc(C(=O)NO)cc4)ccc3OCC)nc12 | – | – | < 0.4
– | 0.046 | 4.81 | 2.12 | > 20 | – | CCCc1nn(C)c2c(=O)[nH]c(-c3cc(CCC(=O)NO)ccc3OCC)nc12 | – | – | –
– | 0.004 | 2.36 | 0.861 | > 20 | 1.52 | CCCc1nn(C)c2c(=O)[nH]c(-c3cc(-c4ccc(C(=O)NO)nc4)ccc3OCC)nc12 | – | – | < 0.4
– | 0.044 | 7.08 | 10.4 | > 20 | – | CCCc1nn(C)c2c(=O)[nH]c(-c3cc(NCCC(=O)NO)ccc3OCC)nc12 | – | – | –
– | 0.122 | 1.53 | 1.79 | > 20 | – | CCCc1nn(C)c2c(=O)[nH]c(-c3cc(Cc4ccc(/C=C/C(=O)NO)cc4)ccc3OCC)nc12 | – | – | –
– | 0.019 | > 20 | > 20 | > 20 | – | CCCc1nn(C)c2c(=O)[nH]c(-c3cc(CC(=O)NO)ccc3OCC)nc12 | – | – | –

Structure (SMILES) | IC50 [1] [µM] | IC50 [3] [µM] | IC50 (Histone deacetylase 1) [µM] | IC50 [4] [µM] | IC50 (Histone deacetylase 2) [µM] | Papp at 18 h, 50 µM [6] [×10⁻⁶ cm/s] | Ratio pIC50 [2] | CC50 at 72 h [5] [µM] | selectivity ratio [7]
CCCc1nn(C)c2c(=O)[nH]c(-c3cc(NC4CCN(c5ncc(C(=O)NO)cn5)CC4)ccc3OCC)nc12 | 0.031 | 0.005 | 0.068 | 0.441 | 0.49 | 1.34 | > 0.6 | 2.57 | < 0.4
CCCc1nn(C)c2c(=O)[nH]c(-c3cc(S(=O)(=O)N4CCN(C)CC4)ccc3OCC)nc12 | – | – | – | – | – | 2.75 | – | > 100 | –
